Experimental data from ChEMBL document CHEMBL1687766, “In vitro activity of the new multivalent glycopeptide-cephalosporin antibiotic TD-1792 against vancomycin-nonsusceptible Staphylococcus isolates” (Antimicrob Agents Chemother, 2010).
Converted amounts (≈) assume the structure as drawn.

Columns and labels:
[1] = Half life of healthy human; type: ADME, organism-based; settings: in vivo
[2] = system: Serum; assay: Drug level in serum of healthy human; type: ADME, cell-free
[3] = Plasma protein binding in human; type: ADME, cell-free; settings: read-out: PPB (converted)
[4] = system: Staphylococcus aureus; assay: Antimicrobial activity against vancomycin-resistant Staphylococcus aureus isolate NY after 24 hrs by microdilution method; type: functional
How it was run: (§1)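 Broth microdilution per CLSI, inoculum 5 × 10^5 CFU/ml, Mueller-Hinton broth with 12.5 μg/ml magnesium and 25 μg/ml calcium (SMHB). Daptomycin was instead tested in SMHB at physiologic calcium (final 1.1 to 1.3 mM). Incubation 24 h at 35°C; MIC read; run in duplicate. MBC from 5-μl samples of clear wells plated on BHI agar, 24 h at 35°C.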

[5] = system: Staphylococcus aureus; assay: Antimicrobial activity against vancomycin-intermediate Staphylococcus aureus isolate MU50 after 24 hrs by microdilution method; type: functional; settings: isolate MU50, 24 h; how it was run: as §1
[6] = system: Staphylococcus aureus; assay: Antimicrobial activity against vancomycin-intermediate Staphylococcus aureus isolate MU50 assessed as bacterial count at 8 times MIC after 24 hrs by colony counting method; type: functional
How it was run: (§2)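 24-h time-kill run in triplicate in supplemented Mueller-Hinton broth (12.5 μg/ml Mg, 25 μg/ml Ca), adjusted to 1.1–1.3 mM Ca for daptomycin. […] Samples were taken at 0, 1, 4, 8 and 24 h and counted on BHI agar after 24 h at 35°C. Value is log10 CFU/ml change from baseline at 24 h.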

[7] = system: Staphylococcus aureus; assay: Antimicrobial activity against vancomycin-intermediate Staphylococcus aureus isolate NJ992 assessed as bacterial count at 16 times MIC after 24 hrs by colony counting method; type: functional; how it was run: as §2
[8] = system: Staphylococcus aureus; assay: Antimicrobial activity against vancomycin-heteroresistant Staphylococcus aureus after 24 hrs by microdilution method; type: functional; how it was run: as §1
[9] = system: Staphylococcus aureus; assay: Antimicrobial activity against vancomycin-intermediate Staphylococcus aureus after 24 hrs by microdilution method; type: functional; how it was run: as §1
[10] = system: Staphylococcus aureus; assay: Antimicrobial activity against vancomycin-intermediate Staphylococcus aureus isolate NJ992 assessed as bacterial count at 4 times MIC after 24 hrs by colony counting method; type: functional; how it was run: as §2
[11] = system: Staphylococcus aureus; assay: Antimicrobial activity against vancomycin-intermediate Staphylococcus aureus isolate NJ992 assessed as bacterial count at 8 times MIC after 24 hrs by colony counting method; type: functional; how it was run: as §2
[12] = system: Staphylococcus aureus; assay: Antimicrobial activity against vancomycin-intermediate Staphylococcus aureus isolate NJ992 after 24 hrs by microdilution method; type: functional; settings: isolate NJ992, 24 h; how it was run: as §1
[13] = system: Staphylococcus aureus; assay: Antimicrobial activity against vancomycin-resistant Staphylococcus aureus isolate PA after 24 hrs by microdilution method; type: functional; how it was run: as §1
[14] = system: Staphylococcus aureus; assay: Antimicrobial activity against vancomycin-intermediate Staphylococcus aureus isolate MU50 assessed as bacterial count at 16 times MIC after 24 hrs by colony counting method; type: functional
How it was run: (§3)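 Time-kill in triplicate. Mid-exponential culture (OD600 ~0.3) diluted in supplemented Mueller-Hinton broth to 5 × 10^6 CFU/ml. Daptomycin was run at physiologic calcium, 1.1 to 1.3 mM. […] Samples at 0, 1, 4, 8 and 24 h were diluted in cold saline or vacuum filtered, then spiral-plated on BHI agar for 24 h at 35°C. Value is the log10 CFU/ml change from baseline at 24 h.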

[15] = system: Staphylococcus aureus; assay: Antimicrobial activity against vancomycin-resistant Staphylococcus aureus isolate MI after 24 hrs by microdilution method; type: functional; how it was run: as §1
[16] = system: Staphylococcus aureus; assay: Antimicrobial activity against vancomycin-intermediate Staphylococcus aureus isolate NJ992 assessed as bacterial count at 32 times MIC after 24 hrs by colony counting method; type: functional; how it was run: as §2
[17] = system: Staphylococcus haemolyticus; assay: Antimicrobial activity against vancomycin-intermediate Staphylococcus haemolyticus after 24 hrs by microdilution method; type: functional
How it was run: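 CLSI broth microdilution in supplemented Mueller-Hinton broth (12.5 μg/ml Mg, 25 μg/ml Ca), with Ca adjusted to 1.1–1.3 mM for daptomycin. Inoculum was 5 × 10^5 CFU/ml, incubated 24 h at 35°C, done in duplicate. For MBC, clear wells were plated on BHI agar and read after 24 h at 35°C.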

[18] = system: Staphylococcus aureus; assay: Antimicrobial activity against methicillin-resistant Staphylococcus aureus infected in patient with complicated skin and skin structure infections assessed as cure rate; type: functional
[19] = system: Staphylococcus aureus; assay: Antimicrobial activity against vancomycin-intermediate Staphylococcus aureus isolate MU50 assessed as bacterial count at 32 times MIC after 24 hrs by colony counting method; type: functional; how it was run: as §2
[20] = system: Staphylococcus aureus; assay: Antimicrobial activity against vancomycin-intermediate Staphylococcus aureus isolate MU50 assessed as bacterial count at 4 times MIC after 24 hrs by colony counting method; type: functional; how it was run: as §2
[21] = system: Staphylococcus aureus; assay: Antimicrobial activity against vancomycin-resistant Staphylococcus aureus isolate MI assessed as bacterial count at 8 times MIC after 24 hrs by colony counting method; type: functional; how it was run: as §3
[22] = system: Staphylococcus aureus; assay: Antimicrobial activity against vancomycin-resistant Staphylococcus aureus isolate MI assessed as bacterial count at 16 times MIC after 24 hrs by colony counting method; type: functional; how it was run: as §3
[23] = system: Staphylococcus aureus; assay: Antimicrobial activity against vancomycin-resistant Staphylococcus aureus isolate PA assessed as bacterial count at 32 times MIC after 24 hrs by colony counting method; type: functional; how it was run: as §3
[24] = system: Staphylococcus aureus; assay: Antimicrobial activity against vancomycin-resistant Staphylococcus aureus isolate PA assessed as bacterial count at 4 times MIC after 24 hrs by colony counting method; type: functional; how it was run: as §3
[25] = system: Staphylococcus aureus; assay: Antimicrobial activity against vancomycin-resistant Staphylococcus aureus isolate MI assessed as bacterial count at 4 times MIC after 24 hrs by colony counting method; type: functional; how it was run: as §3
[26] = system: Staphylococcus aureus; assay: Antimicrobial activity against vancomycin-resistant Staphylococcus aureus isolate PA assessed as bacterial count at 16 times MIC after 24 hrs by colony counting method; type: functional; how it was run: as §3
[27] = system: Staphylococcus aureus; assay: Antimicrobial activity against vancomycin-resistant Staphylococcus aureus isolate MI assessed as bacterial count at 32 times MIC after 24 hrs by colony counting method; type: functional; how it was run: as §3
[28] = system: Staphylococcus aureus; assay: Antimicrobial activity against vancomycin-resistant Staphylococcus aureus isolate PA assessed as bacterial count at 8 times MIC after 24 hrs by colony counting method; type: functional; how it was run: as §3
[29] = Staphylococcus haemolyticus, 24 h

Structure (SMILES)	MBC [4]	MIC [4]	MBC [5]	log10CFU/ml [6]	log10CFU/ml [7]	MBC ([8]; Staphylococcus aureus, 24 h)	MIC50 ([8]; Staphylococcus aureus, 24 h)	MIC90 ([8]; Staphylococcus aureus, 24 h)	MBC50 [9]	MBC90 [9]	MBC ([9]; Staphylococcus aureus, 24 h)	MIC50 ([9]; Staphylococcus aureus, 24 h)	MIC90 ([9]; Staphylococcus aureus, 24 h)	log10CFU/ml [10]	log10CFU/ml [11]	MBC [12]	MIC [12]	MBC [13]	log10CFU/ml [14]	MBC [15]	other results
CN[C@H](CC(C)C)C(=O)N[C@H]1C(=O)N[C@@H](CC(N)=O)C(=O)N[C@H]2C(=O)N[C@H]3C(=O)N[C@H](C(=O)N[C@H](C(=O)NCCCO/N=C(\C(=O)N[C@@H]4C(=O)N5C(C(=O)[O-])=C(C[n+]6ccccc6)CS[C@H]45)c4nc(N)sc4Cl)c4cc(O)cc(O)c4-c4cc3ccc4O)[C@H](O)c3ccc(c(Cl)c3)Oc3cc2cc(c3O[C@@H]2O[C@H](CO)[C@@H](O)[C@H](O)[C@H]2O[C@H]2C[C@](C)(N)[C@H](O)[C@H](C)O2)Oc2ccc(cc2Cl)[C@H]1O	–	–	–	–	–	–	–	–	–	–	–	–	–	–	–	–	–	–	–	–	half-life [1]: 6.8 h; Drug uptake [2]: 4.65 µg/mL; fraction unbound [3]: 0.51
CN[C@H](CC(C)C)C(=O)N[C@H]1C(=O)N[C@@H](CC(N)=O)C(=O)N[C@H]2C(=O)N[C@H]3C(=O)N[C@H](C(=O)N[C@H](C(=O)O)c4cc(O)cc(O)c4-c4cc3ccc4O)[C@H](O)c3ccc(c(Cl)c3)Oc3cc2cc(c3O[C@@H]2O[C@H](CO)[C@@H](O)[C@H](O)[C@H]2O[C@H]2C[C@](C)(N)[C@H](O)[C@H](C)O2)Oc2ccc(cc2Cl)[C@H]1O [VANCOMYCIN]	128 µg/mL (≈ 88.3 µM)	64 µg/mL (≈ 44.2 µM)	4 µg/mL (≈ 2.76 µM)	3.32	4.58	4 µg/mL (≈ 2.76 µM)	4 µg/mL (≈ 2.76 µM)	8 µg/mL (≈ 5.52 µM)	4 µg/mL (≈ 2.76 µM)	8 µg/mL (≈ 5.52 µM)	4 µg/mL (≈ 2.76 µM)	4 µg/mL (≈ 2.76 µM)	8 µg/mL (≈ 5.52 µM)	2.88	4.3	8 µg/mL (≈ 5.52 µM)	8 µg/mL (≈ 5.52 µM)	64 µg/mL (≈ 44.2 µM)	4.48	> 2050 µg/mL	MBC50 [8]: 4 µg/mL (≈ 2.76 µM); MBC90 [8]: 8 µg/mL (≈ 5.52 µM); MIC ([8]; Staphylococcus aureus, 24 h): 4 µg/mL (≈ 2.76 µM); MIC ([9]; Staphylococcus aureus, 24 h): 4 µg/mL (≈ 2.76 µM); MIC [13]: 32 µg/mL (≈ 22.1 µM); MIC [15]: 1020 µg/mL (≈ 707 µM); log10CFU/ml [16]: 4.79; MBC50 [17]: 4 µg/mL (≈ 2.76 µM); MBC90 [17]: 8 µg/mL (≈ 5.52 µM); MBC [17, 29]: 4 µg/mL (≈ 2.76 µM); MIC [17, 29]: 4 µg/mL (≈ 2.76 µM); MIC50 [17, 29]: 4 µg/mL (≈ 2.76 µM); MIC90 [17, 29]: 8 µg/mL (≈ 5.52 µM); Activity [18]: 91.9%; log10CFU/ml [19]: 4.41; log10CFU/ml [20]: 2.71
CC(=O)NC[C@H]1CN(c2ccc(N3CCOCC3)c(F)c2)C(=O)O1 [LINEZOLID]	0.5 µg/mL (≈ 1.48 µM)	0.25 µg/mL (≈ 0.741 µM)	32 µg/mL (≈ 94.9 µM)	3.26	3.98	1 µg/mL (≈ 2.96 µM)	2 µg/mL (≈ 5.93 µM)	2 µg/mL (≈ 5.93 µM)	8 µg/mL (≈ 23.7 µM)	32 µg/mL (≈ 94.9 µM)	1 µg/mL (≈ 2.96 µM)	2 µg/mL (≈ 5.93 µM)	2 µg/mL (≈ 5.93 µM)	2.13	3.66	2 µg/mL (≈ 5.93 µM)	1 µg/mL (≈ 2.96 µM)	4 µg/mL (≈ 11.9 µM)	4.25	16 µg/mL (≈ 47.4 µM)	MIC [5]: 1 µg/mL (≈ 2.96 µM); log10CFU/ml [21]: 1.55; log10CFU/ml [22]: 3.64; log10CFU/ml [23]: 4.95; log10CFU/ml [24]: 3.24; log10CFU/ml [25]: 1.31; log10CFU/ml [26]: 4.24; MIC [15]: 1 µg/mL (≈ 2.96 µM); log10CFU/ml [27]: 4.52; log10CFU/ml [16]: 4.89; MBC50 [17]: 8 µg/mL (≈ 23.7 µM); MBC90 [17]: 32 µg/mL (≈ 94.9 µM); MBC [17, 29]: 1 µg/mL (≈ 2.96 µM); MIC50 [17, 29]: 2 µg/mL (≈ 5.93 µM); MIC90 [17, 29]: 2 µg/mL (≈ 5.93 µM); log10CFU/ml [19]: 4.8; log10CFU/ml [20]: 3.19; log10CFU/ml [28]: 4.2
